Measured values taken from ChEMBL document CHEMBL1795212, “Synthesis and in vitro antimalarial activity of tetraoxane-amine/amide conjugates” (Eur J Med Chem, 2011).

Legend:
Plasmodium falciparum [1] = test: Antimalarial activity against Plasmodium falciparum W2 assessed as plasmodial LDH activity after 72 hrs; assay type: functional, organism-based
Outline: (§1)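 P. falciparum D6 (chloroquine-sensitive) and W2 (chloroquine-resistant) clones screened in vitro alongside Vero cytotoxicity, up to a highest concentration of 12.5; IC50 determined.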

[2] = Selectivity index, IC50 for african green monkey Vero cells to IC50 for Plasmodium falciparum W2; assay type: functional
Outline: (§2)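 Selectivity index is the cytotoxicity IC50 in Vero cells divided by the antimalarial IC50 against the stated P. falciparum clone (D6 or W2).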

Vero = test: Cytotoxicity against african green monkey Vero cells at 12.5 uM; assay type: cell-based; details: chlorocebus sabaeus
Outline: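 Mammalian kidney Vero cells screened in vitro for cytotoxicity, in parallel with the antimalarial screen, up to a highest concentration of 12.5.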

[3] = Selectivity index, IC50 for african green monkey Vero cells to IC50 for Plasmodium falciparum D6; assay type: functional; outline: as §2
Plasmodium falciparum [4] = test: Antimalarial activity against Plasmodium falciparum D6 assessed as plasmodial LDH activity after 72 hrs; assay type: functional, organism-based; outline: as §1
[5] = Plasmodium falciparum, W2, 72 h, read-out: IC50
[6] = Plasmodium falciparum, D6, 72 h, read-out: IC50

| Compound | IC50 (Plasmodium falciparum [1]; [5]) [nM] | Ratio IC50 [2] | Activity (Vero) | Ratio IC50 [3] | IC50 (Plasmodium falciparum [4]; [6]) [nM] | IC50 (Plasmodium falciparum [1]) | IC50 (Plasmodium falciparum [4]) |
| --- | --- | --- | --- | --- | --- | --- | --- |
| Cc1cccc(C2OOC(c3ccc(CO)cc3)OO2)c1 (stereo not given) | 1380 | >11.9 | Non-toxic | >12.9 | 1280 | – | – |
| Cc1ccccc1C1OOC(c2ccc(C=O)cc2)OO1 (stereo not given) | – | – | Non-toxic | – | – | Not Active | Not Active |
| Cc1ccc(C2OOC(c3ccc(CNCc4ccccc4)cc3)OO2)cc1 (stereo not given) | 3440 | >3.7 | Non-toxic | >3.7 | 3440 | – | – |
| Cc1ccc(C2OOC(c3ccc(CN(C)c4ccccc4)cc3)OO2)cc1 (stereo not given) | 2110 | >6 | Non-toxic | >8.4 | 1510 | – | – |
| Cc1ccc(C2OOC(c3ccc(CNc4cccc(C)c4)cc3)OO2)cc1 (stereo not given) | 2380 | >5.3 | Non-toxic | >4.8 | 2640 | – | – |
| Cc1ccc(C2OOC(c3ccc(/C=N/CCc4ccccc4)cc3)OO2)cc1 (stereo not given) | 1490 | >8.2 | Non-toxic | >7.9 | 1540 | – | – |
| Cc1ccc(C2OOC(c3ccc(C(=O)N4CCN(c5ccccc5)CC4)cc3)OO2)cc1 (stereo not given) | 7160 | >1.5 | Non-toxic | >2.6 | 4030 | – | – |
| CCCNC(=O)c1ccc(C2OOC(c3ccc(C)cc3)OO2)cc1 (stereo not given) | 13900 | >1 | Non-toxic | >3.4 | 8730 | – | – |
| CCc1ccc(C2OOC(c3ccc(CO)cc3)OO2)cc1 (stereo not given) | 1090 | 14.4 | Non-toxic | 9.9 | 1580 | – | – |
| Cc1ccc(C2OOC(c3ccc(C(=O)NCCCCCCO)cc3)OO2)cc1 (stereo not given) | – | – | Non-toxic | – | – | Not Active | Not Active |
| Cc1ccc(C2OOC(c3ccc(CNc4ccc(F)cc4)cc3)OO2)cc1 (stereo not given) | 2350 | >5.3 | Non-toxic | >6 | 2090 | – | – |
| CCc1ccc(C2OOC(c3ccc(C(=O)NCCCO)cc3)OO2)cc1 (stereo not given) | 4820 | >2.6 | Non-toxic | >2.6 | 4820 | – | – |
| CCCCCNC(=O)c1ccc(C2OOC(c3ccc(CC)cc3)OO2)cc1 (stereo not given) | – | – | Non-toxic | – | – | Not Active | Not Active |
| COc1ccc(NCc2ccc(C3OOC(c4ccc(C)cc4)OO3)cc2)cc1 (stereo not given) | 10200 | >1.2 | Non-toxic | >1.5 | 8130 | – | – |
| CCCc1ccc(NCc2ccc(C3OOC(c4ccc(C)cc4)OO3)cc2)cc1 (stereo not given) | 4190 | >2.8 | Non-toxic | >2.3 | 5670 | – | – |
| Cc1cccc(C2OOC(c3ccc(C=O)cc3)OO2)c1 (stereo not given) | – | – | Non-toxic | – | – | Not Active | Not Active |
| Cc1ccc(C2OOC(c3ccc(CNc4cccc(F)c4)cc3)OO2)cc1 (stereo not given) | 1830 | >6.8 | Non-toxic | >5.1 | 2460 | – | – |
| Cc1ccc(C2OOC(c3ccc(CNc4cccc5ccccc45)cc3)OO2)cc1 (stereo not given) | – | – | Non-toxic | – | – | Not Active | Not Active |
| CCc1ccc(C2OOC(c3ccc(C(=O)NCCCCCCO)cc3)OO2)cc1 (stereo not given) | 4810 | >2.4 | Non-toxic | >3.4 | 3360 | – | – |
| Cc1ccc(C2OOC(c3ccc(/C=N\c4ccccc4)cc3)OO2)cc1 (stereo not given) | 5530 | >2.4 | Non-toxic | >1.7 | 7740 | – | – |

| Compound | IC50 (Plasmodium falciparum [1]; [5]) [nM] | Ratio IC50 [2] | Activity (Vero) | Ratio IC50 [3] | IC50 (Plasmodium falciparum [4]; [6]) [nM] | IC50 (Plasmodium falciparum [1]) | IC50 (Plasmodium falciparum [4]) |
| --- | --- | --- | --- | --- | --- | --- | --- |
| Cc1ccc(C2OOC(c3ccc(CNc4ccccc4C)cc3)OO2)cc1 (stereo not given) | – | – | Non-toxic | – | – | Not Active | Not Active |
| Cc1ccc(C2OOC(c3ccc(CNc4ccc(C(C)C)cc4)cc3)OO2)cc1 (stereo not given) | 3200 | >3.7 | Non-toxic | >4.9 | 2390 | – | – |
| Cc1ccc(C2OOC(c3ccc(/C=N/C4CCCCC4)cc3)OO2)cc1 (stereo not given) | 1850 | >7 | Non-toxic | >6.8 | 1900 | – | – |
| Cc1ccc(C2OOC(c3ccc(C(=O)NCCNc4ccnc5cc(Cl)ccc45)cc3)OO2)cc1 (stereo not given) | 1500 | >6.3 | Non-toxic | >8.5 | 1100 | – | – |
| Cc1ccc(C2OOC(c3ccc(/C=N\N)cc3)OO2)cc1 (stereo not given) | 1260 | >9 | Non-toxic | >9 | 2590 | – | – |
| Cc1ccc(C2OOC(c3ccc(CNc4ccccc4Cl)cc3)OO2)cc1 (stereo not given) | 2760 | >4.3 | Non-toxic | >4.8 | 2510 | – | – |
| COc1cc(NCc2ccc(C3OOC(c4ccc(C)cc4)OO3)cc2)cc(OC)c1 (stereo not given) | 9200 | >1.2 | Non-toxic | >1.8 | 6370 | – | – |
| Cc1ccc(C2OOC(c3ccc(/C=N\c4ccc(Br)cc4)cc3)OO2)cc1 (stereo not given) | 4090 | >2.6 | Non-toxic | >1.4 | 7950 | – | – |
| Cc1ccc(C2OOC(c3ccc(CNCCc4ccccc4)cc3)OO2)cc1 (stereo not given) | 6390 | >1.9 | Non-toxic | >1.6 | 7670 | – | – |
| Cc1ccc(C2OOC(c3ccc(CO)cc3)OO2)cc1 (stereo not given) | 2420 | >6.8 | Non-toxic | >9 | 1830 | – | – |
| CCc1ccc(C2OOC(c3ccc(C(=O)NCCO)cc3)OO2)cc1 (stereo not given) | 7510 | >1.8 | Non-toxic | >2 | 6670 | – | – |
| Cc1ccc(C2OOC(c3ccc(C(=O)NCCCO)cc3)OO2)cc1 (stereo not given) | – | – | Non-toxic | – | – | Not Active | Not Active |
| CCc1ccc(C2OOC(c3ccc(C(=O)O)cc3)OO2)cc1 (stereo not given) | – | – | Non-toxic | – | – | Not Active | Not Active |
| Cc1ccc(C2OOC(c3ccc(CNc4cccc(Cl)c4)cc3)OO2)cc1 (stereo not given) | – | – | Non-toxic | – | – | Not Active | Not Active |
| Cc1ccc(C2OOC(c3ccc(C=O)cc3)OO2)cc1 (stereo not given) | – | – | Non-toxic | – | – | Not Active | Not Active |
| Cc1ccc(NCc2ccc(C3OOC(c4ccc(C)cc4)OO3)cc2)cc1 (stereo not given) | – | – | Non-toxic | – | – | Not Active | Not Active |
| CCN(CC)CCCC(C)Nc1ccnc2cc(Cl)ccc12 (stereo not given) [CHLOROQUINE] | – | – | Non-toxic | – | – | – | – |
| Cc1ccc(C2OOC(c3ccc(C(=O)NCCO)cc3)OO2)cc1 (stereo not given) | – | – | Non-toxic | – | – | Not Active | Not Active |
| CCCCNC(=O)c1ccc(C2OOC(c3ccc(C)cc3)OO2)cc1 (stereo not given) | – | – | Non-toxic | – | – | Not Active | Not Active |
